In ChEMBL document CHEMBL1255434, “Heat stress cognate 70 host protein as a potential drug target against drug resistance in hepatitis B virus” (Antimicrob Agents Chemother, 2010):
≈ marks a conversion by molar mass, not a printed value. Calls of active or inactive are those of the source. No cut-off for these calls is given here.

What was measured:
[1] = test system: HepG2 2.2.15; experiment: Reduction in Hsc70 mRNA half-life in Hepatitis B virus infected in human HepG2(2.2.15) cells at 1.51 mM after 24 hrs by RT-PCR analysis; format: functional; conditions: HepG2 2.2.15, 24 h
How it was run: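 HepG2.2.15 cells treated or not with 0.4 mg/ml (1.51 mM) for 24 h, then actinomycin D 5 μg/ml added to block transcription. RNA harvested at intervals; Hsc70 mRNA by real-time RT-PCR, normalized to GAPDH. Percent remaining plotted against time to estimate T1/2. Repeated twice.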

[2] = test system: Hepatitis B virus; experiment: Antiviral activity against lamivudine-resistant Hepatitis B virus infected in human Huh-7 cells assessed as suppression of viral replication at 1.51 mM after 24 hrs by RT-PCR analysis; format: functional; conditions: Huh-7, 24 h
How it was run: (§1)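 Huh-7 cells (10^5/well) were plated and incubated overnight. They were then transfected for 24 h with pcDNA3.1 carrying one HBV strain: Lamr (rtL180M+rtM204V), Advr (rtA181V+rtN236T) or Etvr (rtL180M+rtM204V+rtS202G). Medium was replaced with fresh medium containing 0.4 mg/ml (1.51 mM) for 24 h. Intracellular HBV DNA replicative intermediates were quantified by real-time PCR against untreated controls. Performed twice.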

[3] = test system: HepG2; experiment: Decrease in Hsc70- mRNA expression in human liver HepG2 cells at 0.23 to 0.94 mM after 24 hrs by RT-PCR analysis; format: functional, cell-based
How it was run: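 Hsc70 mRNA by one-step SYBR Green qRT-PCR after 24 h treatment at 0.0625 or 0.25 mg/ml (0.23 and 0.94 mM), relative to untreated cells. More than 5 experiments; means and SD.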

[4] = Cytotoxicity against human HepG2(2.2.15) cells assessed as cell growth at 1.51 mM after 36 hrs; format: cell-based; conditions: hepg2 2.2.15, 36 h, 1510 µM
How it was run: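 HepG2.2.15 cell growth followed during 36 h exposure to 0.4 mg/ml (1.51 mM), compared with untreated cells; experiment repeated twice.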

[5] = Decrease in Hsc70- mRNA expression in Hepatitis B virus infected in human HepG2(2.2.15) cells at 1.51 mM by RT-PCR analysis; format: functional, cell-based; conditions: TDE = time-dependent effect
[6] = Decrease in Hsc70-protein expression in Hepatitis B virus infected in human HepG2(2.2.15) cells at 1.51 mM after 24 hrs by Western blot analysis; format: functional, cell-based
How it was run: (§2)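 HepG2.2.15 cells treated 24 h at 0.4 mg/ml (1.51 mM). Western blot: RIPA lysates with PMSF and protease inhibitors, SDS-PAGE, PVDF, 5% milk/TBST block 1 h at 37°C, mouse anti-Hsc70 monoclonal, HRP secondary, ECL. Flow cytometry: rabbit anti-Hsc70 with Cy5-labelled anti-rabbit secondary. Five experiments per assay.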

[7] = Decrease in Hsc70-protein expression in Hepatitis B virus infected in human HepG2(2.2.15) cells at 1.51 mM after 24 hrs by flow-cytometric assay; format: functional, cell-based; how it was run: as §2
[8] = Decrease in Hsc70- mRNA expression in Hepatitis B virus infected in human HepG2(2.2.15) cells at 1.51 mM after 72 hrs by RT-PCR analysis; format: functional, cell-based
How it was run: (§3)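 Dose-response in HepG2.2.15 cells: 5.9, 23.6, 94.5 and 378 μM and 1.51 mM for 72 h. Hsc70 mRNA by qRT-PCR and intracellular HBV DNA by real-time PCR, each expressed relative to untreated cells (=1). HBV DNA also checked by dot blot. EC50 from this curve.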

[9] = test system: Hepatitis B virus; experiment: Antiviral activity against Hepatitis B virus infected in human HepG2(2.2.15) cells assessed as decrease in intracellular viral DNA level at 1.51 mM after 36 hrs by RT-PCR analysis; format: functional; conditions: HepG2 2.2.15, 36 h
How it was run: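 HepG2.2.15 cells (HBV full-genome transfected HepG2) in MEM with 10% FBS, exposed to 0.4 mg/ml (1.51 mM) for 36 h. Intracellular DNA (genomic plus HBV) isolated and HBV DNA quantified by SYBR Green real-time PCR. Values were normalised to the untreated-cell mean, set as 1.0. Run 3 times; means and SD.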

[10] = test system: Hepatitis B virus; experiment: Antiviral activity against Hepatitis B virus infected in human HepG2(2.2.15) cells assessed as decrease in supernatant viral DNA level at 1.51 mM after 36 hrs by RT-PCR analysis; format: functional; design: scale not given: the % may be the effect or the level left
[11] = Decrease in Luc mRNA expression in human sHepG2(2.2.15) cells expressing pLuc-3'UTR […] by RT-PCR analysis; format: functional, cell-based; design: scale not given: the % may be the effect or the level left; conditions: HepG2 2.2.15
[12] = Decrease in Luc mRNA expression in human sHepG2(2.2.15) cells expressing pLuc-5'UTR after 24 hrs by RT-PCR analysis; format: functional, cell-based; conditions: HepG2 2.2.15
How it was run: (§4)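 HepG2.2.15 cells transfected 24 h with luciferase reporter pLuc (pcDNA3.0 backbone), pLuc-3′UTR or pLuc-5′UTR (Hsc70 UTR chimeras). Cells split into two dishes, incubated overnight, then given drug or dilution buffer. Total RNA taken 12 h later; Luc mRNA by real-time RT-PCR. Three experiments; means and SD.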

[13] = Decrease in wild type Luc mRNA expression in human HepG2(2.2.15) cells after 24 hrs by RT-PCR analysis; format: functional, cell-based; how it was run: as §4
[14] = Decrease in HscA4-mRNA expression in Hepatitis B virus infected in human HepG2(2.2.15) cells at 1.51 mM after 24 hrs by RT-PCR analysis; format: functional, cell-based
How it was run: (§5)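 HepG2.2.15 cells at 0.4 mg/ml (1.51 mM). HspA4 and Hsp90 mRNA measured as host reference genes by one-step SYBR Green qRT-PCR, alongside Hsc70 mRNA and HBV DNA.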

[15] = Decrease in HscA90-mRNA expression in Hepatitis B virus infected in human HepG2(2.2.15) cells at 1.51 mM after 24 hrs by RT-PCR analysis; format: functional, cell-based; how it was run: as §5
[16] = test system: Hepatitis B virus; experiment: Antiviral activity against Hepatitis B virus infected in human HepG2(2.2.15) cells assessed as decrease in intracellular viral DNA level at 113 uM after 72 hrs by RT-PCR analysis; format: functional, organism-based
How it was run: (§6)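 HepG2.2.15 cells (HBV genome-transfected, MEM + 10% FBS) treated 72 h with drug alone or in two-drug combination. Entecavir 0.6 μg/ml (2.16 μM), adefovir 3 μg/ml (5.9 μM), lamivudine 3 μg/ml (13 μM), oxymatrine 30 μg/ml (113 μM). Intracellular HBV DNA by SYBR Green real-time PCR, relative to untreated. Experiment repeated twice; means and SD, Student's t test.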

[17] = test system: Hepatitis B virus; experiment: Antiviral activity against Hepatitis B virus infected in human HepG2(2.2.15) cells assessed as decrease in intracellular viral DNA level at 113 uM after 72 hrs by RT-PCR analysis in presence of adefovir; format: functional, organism-based; how it was run: as §6
[18] = test system: Hepatitis B virus; experiment: Antiviral activity against Hepatitis B virus infected in human HepG2(2.2.15) cells assessed as decrease in intracellular viral DNA level at 113 uM after 72 hrs by RT-PCR analysis in presence of entecavir; format: functional, organism-based; how it was run: as §6
[19] = test system: Hepatitis B virus; experiment: Antiviral activity against Hepatitis B virus infected in human HepG2(2.2.15) cells assessed as reduction in viral DNA level at 23.6 uM to 1.51 mM after 72 hrs by RT-PCR analysis; format: functional; how it was run: as §3
[20] = test system: Hepatitis B virus; experiment: Antiviral activity against Hepatitis B virus infected in human HepG2(2.2.15) cells assessed as reduction in viral DNA level by RT-PCR analysis; format: functional, organism-based
[21] = Cytotoxicity against human HepG2(2.2.15) cells assessed as cell killing by MTT assay; format: cell-based
How it was run: (§7)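 CC50 from MTT assay in HepG2.2.15 cells. Therapeutic ratio taken as CC50 over the anti-HBV EC50 from the 72 h dose-response measuring intracellular HBV DNA by real-time PCR.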

[22] = Therapeutic index, ratio of CC50 for human sHepG2(2.2.15) cells to IC50 for Hepatitis B virus; format: cell-based; conditions: HepG2 2.2.15 cells; how it was run: as §7
[23] = test system: Hepatitis B virus; experiment: Antiviral activity against Hepatitis B virus infected in human HepG2(2.2.15) cells assessed as reduction in viral DNA replicative intermediates at 23.6 uM to 1.51 mM after 24 hrs by RT-PCR analysis; format: functional
[24] = test system: Hepatitis B virus; experiment: Antiviral activity against Hepatitis B virus infected in human HepG2(2.2.15) cells assessed as reduction in genomic viral DNA at 23.6 uM to 1.51 mM after 24 hrs by RT-PCR analysis; format: functional; design: scale not given: the % may be the effect or the level left
[25] = test system: Hepatitis B virus; experiment: Antiviral activity against Hepatitis B virus infected in human HepG2(2.2.15) cells assessed as reduction in viral DNA level at 1.51 mM for 12, 24 or 36 hrs by RT-PCR analysis; format: functional, organism-based
How it was run: (§8)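 HepG2.2.15 cells exposed to 0.4 mg/ml (1.51 mM) for 12, 24 or 36 h. Total RNA taken for HBV mRNA by one-step SYBR Green qRT-PCR; intracellular DNA isolated for HBV DNA by real-time PCR. Each value scaled to the mean of untreated cells set as 1.0. Three experiments; means and SD.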

[26] = test system: Hepatitis B virus; experiment: Antiviral activity against Hepatitis B virus infected in human HepG2(2.2.15) cells assessed as reduction in viral mRNA level at 1.51 mM for 12, 24 or 36 hrs by RT-PCR analysis; format: functional, organism-based; how it was run: as §8
[27] = test system: Hepatitis B virus; experiment: Antiviral activity against adefovir-resistant Hepatitis B virus infected in human Huh-7 cells assessed as suppression of viral replication at 1.51 mM after 24 hrs by RT-PCR analysis; format: functional; conditions: Huh-7, 24 h; how it was run: as §1
[28] = test system: Hepatitis B virus; experiment: Antiviral activity against entecavir-resistant Hepatitis B virus infected in human Huh-7 cells assessed as suppression of viral replication at 1.51 mM after 24 hrs by RT-PCR analysis; format: functional; conditions: Huh-7, 24 h; how it was run: as §1
[29] = Half life in human blood; format: ADME, tissue-based
[30] = test system: Hepatitis B virus; experiment: Antiviral activity against drug-resistant chronic Hepatitis B virus infected patients assessed as reduction in viral DNA at 0.4 g/day, po for 12 months; format: functional
[31] = Cytotoxicity against human HepG2(2.2.15) cells assessed as cell survival at 113 uM continuous exposure measured after 7 months; conditions: hepg2 2.2.15, 5113.5 h
[32] = Cytotoxicity against human HepG2(2.2.15) cells assessed as cell survival at 113 uM continuous exposure measured after 2 months; conditions: hepg2 2.2.15, 1461 h
[33] = test system: Hepatitis B virus; experiment: Antiviral activity against Hepatitis B virus infected in human HepG2(2.2.15) cells assessed as reduction in viral DNA level at 113 uM continuous exposure measured after 2 months by RT-PCR analysis
[34] = test system: Hepatitis B virus; experiment: Antiviral activity against Hepatitis B virus infected in human HepG2(2.2.15) cells assessed as reduction in viral DNA level at 113 uM continuous exposure measured after 7 months by RT-PCR analysis
[35] = Decrease in HscA70-mRNA expression in Hepatitis B virus infected in human HepG2(2.2.15) cells at 5.9 uM after 24-36 hrs by RT-PCR analysis; format: functional, cell-based
[36] = test system: Hepatitis B virus; experiment: Antiviral activity against Hepatitis B virus infected in human HepG2(2.2.15) cells assessed as decrease in intracellular viral DNA level at 5.9 uM after 72 hrs by RT-PCR analysis; format: functional, organism-based
How it was run: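 HepG2.2.15 cells were treated at 5.9, 23.6, 94.5 and 378 μM and 1.51 mM for 72 h. Intracellular HBV DNA was measured by real-time PCR, with Hsc70 mRNA by RT-PCR in parallel. Amounts were expressed relative to untreated cells, set as 1. Dot blot was used as confirmation. Means and SD.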

O=C1CCC[C@@H]2[C@H]3CCC[N+]4([O-])CCC[C@@H](CN12)[C@@H]34 (stereo partly specified) [OXYMATRINE]
inhibition at 1510 µM [1]: 50% | inhibition at 1510 µM [2]: 62% | Activity [3]: Active | Activity [4]: Non-toxic | Activity [5]: tde | Activity [6]: Active | Activity [7]: Active | Activity [8]: inactive | inhibition at 1510 µM [9]: 62% | Activity [10]: 60% | Activity [11]: 50% | Activity [12]: inactive | Activity [13]: inactive | Activity [14]: inactive | Activity [15]: inactive | Activity [16]: Active | Activity [17]: Active | Activity [18]: Active | inhibition (INH) [19]: 43% | EC50 [20]: 31 µg/mL (≈ 117 µM) | MTT [21]: 3.12 mg/mL | selectivity ratio [22]: > 100 | inhibition (INH) [23]: 75% | Activity [24]: 54% | Activity [25]: Active | Activity [26]: inactive | inhibition at 1510 µM [27]: 62% | inhibition at 1510 µM [28]: 62% | half-life [29]: 2.4 h | log10cfu [30]: 1.5 | Activity [31]: Non-toxic | Activity [32]: Non-toxic | Activity [33]: Active | Activity [34]: Active

Nc1ncnc2c1ncn2CCOCP(=O)(O)O
Activity [35]: inactive | Activity [36]: Active
